The nature of test [1]: inhibitors of TNFa-induced NFkB p65 translocation, primary screen, imaging, HUVEC, MLSMR starter and 10KST1 sets (AID 438;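 active means inhibition above 20% together with a positive visual image hit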;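 further: compound added about 3h40 before a 20 min TNFalpha stimulation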;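 on inhibition: signal is the nuclear over cytoplasmic p65 intensity ratio per well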). Conditions: HUVEC TNFa-induced p65 nuclear translocation; cell count: measured here: nuclei count (cytotoxicity indicator), at 2.08 µM; inhibition: at 2 µM, stronger effect = higher value, 0% TNFa-plus-vehicle, 100% no-TNFa wells.
Test [2] can be described thus: inhibitors of E-selectin induction by TNFa, primary screen, imaging, HUVEC, immunofluorescence, MLSMR starter and 10KST1 sets (AID 487;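 active means visually confirmed hit in the image check and inhibition above 20%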;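 on inhibition: signal is fraction of cell area covered by stained E-selectin grains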;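 on nuclei count: 100% = median nuclei count of all wells on the same plate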). Conditions: HUVEC TNFalpha-induced E-selectin immunofluorescence imaging, at 2 µM; inhibition: stronger effect = higher value; nuclei count: measured here: cell number, toxicity.
Test [3] in a line: DUSP6 inhibitors restoring Erk phosphorylation by chemical complementation, primary imaging in DUSP6-transfected HeLa (AID 609;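 active means compounds giving at least 50% inhibition in the cell-based MKP-3 phosphatase rescue imaging test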;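 on inhibition: phospho-Erk level distribution per well compared with pooled transfected vehicle control wells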). Conditions: HeLa MKP-3 transfected, phospho-Erk imaging KS statistic, at 10 µM, cells stimulated with TPA for 15 min.
The target in test [4] is Dual specificity protein phosphatase 6 (Homo sapiens) (UniProt Q16828). Described as above. Conditions: HeLa MKP-3 transfected, phospho-Erk imaging KS statistic; at 10 µM; stronger effect = higher value; cells stimulated with TPA for 15 min.
Test [5] deals with Voltage-gated potassium channel subunit beta-2 (Rattus norvegicus) (UniProt P62483). The test can be described thus: KvBeta enzyme negative modulators, primary screen, biochemical, NADPH fluorescence (AID 622;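 active means fluorescence slope higher than the sample average by over 3 SD, cut at about -0.22 in these data, passing the limit was not always enough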;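 further: slope of raw intensity against log time taken from 70 to 1610 s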). The note with it: recombinant KvBeta, 4-cyanobenzaldehyde reduction, at 10 µM, stronger effect = higher value.
For test [6] the target is unchanged. The test can be described thus: KvBeta positive modulators, primary screen, biochemical, NADPH fluorescence (AID 623;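 active means NADPH fluorescence slope more negative than the mean of all samples by about 3 SD, 99.7% confidence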;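 further: fluorescence intensity change per second fitted from 20 to 320 s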). The note with it: Recombinant KvBeta, NADPH fluorescence decrease slope, 10 min; at 10 µM; stronger effect = lower value.
In test [7] the target is Alpha-2C adrenergic receptor (Homo sapiens) (UniProt P18825). The test can be described thus: modulators of alpha2C/GIRK thallium flux, primary screen, cell-based, HEK293 alpha2C/GIRK1/2 (AID 624;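 active means fluorescence slope after compound addition differing from the mean of all screened samples at 99.7% confidence, in either direction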;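 further: slope of fluorescence ratio to pre-addition baseline per second over 15 to 24 s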). Conditions: thallium flux BTC fluorescence, at 10 µM, actives lie on both sides.
The nature of test [8]: inhibitors of larval lipid processing in zebrafish, primary screen, whole organism, PED6 fluorescence, gall bladder and intestine (AID 686).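 Further: larvae 5 to 7 days old with five fish per well; signal comes from phospholipase A2 cleavage of quenched PED6 carried via bile; overnight exposure to compound and PED6 before scoring.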 Conditions: Zebrafish larvae PED6 lipid processing, fluorescence scoring; screened at 20 µM (by protocol). In outline: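 Also added: quenched phospholipase substrate PED6, 100 nM final, ingested by larvae; System: zebrafish larvae, 5-7 d; Quantity: 5 larvae per well; Compound: 20 µM single dose; Schedule: overnight compound and PED6 incubation; Read-out: visual per-well fluorescence inhibition score; Measured by: By-eye fluorescence microscopy; Medium: E3.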

The nature of test [9]: inhibitors of Chlamydomonas gravitaxis, primary screen, whole organism, Chlamydomonas reinhardtii, WT vs cilia-less mutant, absorbance, 96-well (AID 463189;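 active means inhibition at or above 50% relative to wild type and mutant plate controls; inactive means inhibition below 50%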;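 further: 0% = wild type cc124 cells in DMSO and 100% = ciliumless bld1 mutant cells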). The note with it: OD600 absorbance, 2 days, at 10 µM, stronger effect = higher value.
The mark [10] stands for this setting: measured here: cell density z-score.
Setting [11] is: measured here: nuclear c-Myc green intensity z-score.
The mark [12] stands for this setting: measured here: nuclear pErk red intensity z-score, stronger effect = higher value.

Data on 7 compounds can be found in PubChem BioAssay.

Usually inhibition stands for the drop in the measured response relative to a control, in per cent.

Calls of active or inactive are those of the source.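 How the source made its calls, unless noted: active means a full or partial loss of lipid-probe fluorescence in the fish gall bladder, intestine or both, judged by eye; inactive means no fluorescence loss, or compound toxic to the fish.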

Dual specificity protein phosphatase 6 (Homo sapiens), sequence (Q16828 whole entry, looked up): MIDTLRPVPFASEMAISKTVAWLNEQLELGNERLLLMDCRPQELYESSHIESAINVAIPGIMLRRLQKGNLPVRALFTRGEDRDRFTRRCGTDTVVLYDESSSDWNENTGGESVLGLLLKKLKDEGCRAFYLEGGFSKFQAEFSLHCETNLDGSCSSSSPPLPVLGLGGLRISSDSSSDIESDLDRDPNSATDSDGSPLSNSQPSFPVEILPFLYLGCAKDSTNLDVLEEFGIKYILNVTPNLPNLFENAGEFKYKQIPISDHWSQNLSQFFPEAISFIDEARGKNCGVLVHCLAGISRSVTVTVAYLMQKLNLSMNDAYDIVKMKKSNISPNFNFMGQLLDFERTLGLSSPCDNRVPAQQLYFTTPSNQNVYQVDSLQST
Voltage-gated potassium channel subunit beta-2 (Rattus norvegicus), sequence (P62483 whole entry, looked up): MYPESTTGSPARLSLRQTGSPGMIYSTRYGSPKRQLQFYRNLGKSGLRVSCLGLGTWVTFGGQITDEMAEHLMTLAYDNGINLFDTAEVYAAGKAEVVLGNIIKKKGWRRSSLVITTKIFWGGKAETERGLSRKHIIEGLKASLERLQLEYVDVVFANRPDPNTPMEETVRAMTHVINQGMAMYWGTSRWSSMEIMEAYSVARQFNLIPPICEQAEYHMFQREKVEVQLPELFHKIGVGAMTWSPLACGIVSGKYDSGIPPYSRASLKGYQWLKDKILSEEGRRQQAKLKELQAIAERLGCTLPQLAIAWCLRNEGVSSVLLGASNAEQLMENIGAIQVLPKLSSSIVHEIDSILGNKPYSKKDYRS
Alpha-2C adrenergic receptor (Homo sapiens), sequence (P18825 whole entry, looked up): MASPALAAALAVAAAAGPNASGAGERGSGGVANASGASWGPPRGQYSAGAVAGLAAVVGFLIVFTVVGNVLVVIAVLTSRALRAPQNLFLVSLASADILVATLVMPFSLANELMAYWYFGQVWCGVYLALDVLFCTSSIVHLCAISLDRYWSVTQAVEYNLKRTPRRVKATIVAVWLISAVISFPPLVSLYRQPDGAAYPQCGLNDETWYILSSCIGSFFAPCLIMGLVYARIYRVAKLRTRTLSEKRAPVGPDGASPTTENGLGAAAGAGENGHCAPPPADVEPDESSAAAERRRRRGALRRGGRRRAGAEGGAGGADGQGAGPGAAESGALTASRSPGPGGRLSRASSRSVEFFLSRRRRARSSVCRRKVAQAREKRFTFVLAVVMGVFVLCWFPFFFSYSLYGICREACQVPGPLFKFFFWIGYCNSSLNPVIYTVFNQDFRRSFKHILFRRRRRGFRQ

On to `C[C@@H]1C[C@H](Nc2ccccc2)c2ccccc2N1C(=O)c1cccnc1`, for which the cell count in [1] is 539. Also, the inhibition in [1] is -1.7% (inactive); in test [2], 3.9% (inactive); in test [4] it was 25.7% (inactive); in [9], 0.503% (inactive). In addition, the nuclei count in test [2] is 159%. The z-score is 2.9 in test [3] (setting [10]), -1.02 in test [3] (setting [11]) and 0.461 in [3] (setting [12]). For the same compound, in test [5], the fluorescence slope is -0.265 (inactive). Besides, the NADPH fluorescence slope in test [6] was 6.9e-06 (inactive). In addition, the slope in [7] was 0.00503 (inactive). Also, in [8], the result was inactive.
As for `N#Cc1c(SCC(=O)O)nc(N2CCCCC2)c2c1CCCC2`, in test [1], the cell count was determined as 555. Moreover, the inhibition in test [1] is 7.3% (inactive); in test [2], -50% (inactive); in [4], 16.8% (inactive); in test [9], 6.88% (inactive). The nuclei count in [2] is 123%. The z-score in test [3] (setting [10]) is 0.186; in test [3] (setting [11]) it was -1.79; in test [3] (setting [12]), 0.996. Further, the fluorescence slope in test [5] was -0.535 (inactive). Moreover, the NADPH fluorescence slope in test [6] is -4.5e-05 (inactive). Further, the slope in test [7] was 0.00499 (inactive). Further, the compound was classed as inactive in test [8].
With `O=C(NC1CCCCC1)N1CCSC1=Nc1ccccc1`, the cell count in [1] stood at 490. The inhibition in test [1] is -27.8% (inactive); in test [2], -420% (inactive); in [4], 24.4% (inactive); in test [9], 11.3% (inactive). In test [2], this compound gave a nuclei count of 202%. Further, the z-score is 0.92 in test [3] (setting [10]), -1.53 in [3] (setting [11]) and 0.173 in test [3] (setting [12]). For the same compound, the fluorescence slope in [5] was -0.495 (inactive). Moreover, the NADPH fluorescence slope in test [6] is -9.6e-05 (inactive). Also, the slope in [7] is 0.00417 (inactive). Besides, the compound was called inactive in test [8].
Consider `CC(C)NC(=O)N1CCOCCOCCN(C(=O)NC(C)C)CCOCCOCC1`, for which the cell count in [1] came out at 513. Moreover, the inhibition is -16.8% (inactive) in test [1], -142% (inactive) in [2], 13.9% (inactive) in test [4] and 11.9% (inactive) in test [9]. This compound registered a nuclei count in test [2] of 144%. In addition, the figures for the z-score in test [3] (setting [10]), in test [3] (setting [11]) and in test [3] (setting [12]) were 2.53, -2.34 and -0.54, respectively. Also, in [5], the fluorescence slope was -0.538 (inactive). In addition, in test [6], the NADPH fluorescence slope is -6.1e-05 (inactive). Moreover, in test [7], the slope was 0.00725 (inactive). Moreover, the compound was called inactive in test [8].
Turning to `Cc1nc(-c2cn[nH]c2)c2cc(C)oc2n1`, in test [1], the cell count came out at 599. Also, the inhibition was -33.9% (inactive) in [1], -51.1% (inactive) in test [2], -2.07% (inactive) in [4] and -8.8% (inactive) in [9]. Moreover, the nuclei count in test [2] was 120%. The z-score was -2.18 in test [3] (setting [10]), 1.64 in test [3] (setting [11]) and 0.464 in test [3] (setting [12]). The fluorescence slope in test [5] was -0.491 (inactive). In addition, the NADPH fluorescence slope in [6] is -0.00022 (inactive). The slope in test [7] was 0.00453 (inactive). For the same compound, the call in [8] was inactive.
Turning to `C=CCOC(=O)C(C#N)c1nc2ccccc2nc1N1CCN(c2ccccc2OCC)CC1` (stereo unspecified), in test [1], the cell count came out at 543. Besides, the inhibition in test [1] is -30.2% (inactive); in [2], -94.9% (inactive); in test [4], -11.5% (inactive); in test [9] it was -7.78% (inactive). The compound further had a nuclei count in test [2] of 165%. Also, the z-score is -0.552 in test [3] (setting [10]), -0.297 in [3] (setting [11]) and 0.325 in test [3] (setting [12]). Besides, the fluorescence slope in test [5] is -0.494 (inactive). Besides, the NADPH fluorescence slope in test [6] was -3.6e-05 (inactive). The slope in test [7] was 0.00373 (inactive). Further, the call in test [8] was inactive.
For the compound `Cc1nc(N2CCOCC2)c(C#N)c2c1COC(C)(C)C2`, the cell count in [1] worked out at 582. Further, the inhibition in [1] is -0.2% (inactive); in test [2], -43.9% (inactive); in test [4], 3.66% (inactive); in test [9] it was -6.08% (inactive). The same compound registered a nuclei count in test [2] of 99.8%. Also, the z-score in test [3] (setting [10]) was -1.02; in test [3] (setting [11]), 1; in [3] (setting [12]) it was -1.11. For the same compound, the fluorescence slope in [5] was -0.521 (inactive). For the same compound, the NADPH fluorescence slope in [6] is -4.3e-05 (inactive). For the same compound, the slope in [7] is 0.00501 (inactive). The compound was called inactive in test [8].
